Measured values published in ChEMBL document CHEMBL1287651, “Synthesis and in vitro antibacterial activity of fluoroquinolone derivatives containing 3-(N'-alkoxycarbamimidoyl)-4-(alkoxyimino) pyrrolidines” (2010).

Legend:
Assay type in all cases: functional
Staphylococcus aureus [1] = assay: Antibacterial activity against Staphylococcus aureus ATCC […] after 18 to 24 hrs by twofold serial dilution method
Summary of the method: (§1)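 MIC determined by the standard twofold serial dilution method on agar media, screening against Gram-positive and Gram-negative strains. Levofloxacin and gemifloxacin were run alongside as reference drugs.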

Staphylococcus aureus [2] = assay: Antibacterial activity against methicillin-resistant Staphylococcus aureus 08-1 after 18 to 24 hrs by twofold serial dilution method
Summary of the method: (§2)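 Standard twofold serial agar dilution method on agar media for MIC determination. Screened against representative Gram-positive and Gram-negative strains. Levofloxacin and GMFX served as control drugs.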

Staphylococcus aureus [3] = assay: Antibacterial activity against methicillin-sensitive Staphylococcus aureus 08-2 after 18 to 24 hrs by twofold serial dilution method; summary of the method: as §2
[4] = tested on: Staphylococcus epidermidis; assay: Antibacterial activity against methicillin-resistant Staphylococcus epidermidis 09-2 after 18 to 24 hrs by twofold serial dilution method; summary of the method: as §2
[5] = tested on: Staphylococcus epidermidis; assay: Antibacterial activity against methicillin-resistant Staphylococcus epidermidis 09-3 after 18 to 24 hrs by twofold serial dilution method; summary of the method: as §2
[6] = tested on: Staphylococcus epidermidis; assay: Antibacterial activity against methicillin-resistant Staphylococcus epidermidis 09-4 after 18 to 24 hrs by twofold serial dilution method; summary of the method: as §2
[7] = tested on: Staphylococcus epidermidis; assay: Antibacterial activity against methicillin-sensitive Staphylococcus epidermidis 09-3 after 18 to 24 hrs by twofold serial dilution method; summary of the method: as §2
[8] = tested on: Staphylococcus epidermidis; assay: Antibacterial activity against methicillin-sensitive Staphylococcus epidermidis 09-6 after 18 to 24 hrs by twofold serial dilution method; summary of the method: as §2
Streptococcus pneumoniae [9] = assay: Antibacterial activity against Streptococcus pneumoniae 08-2 after 18 to 24 hrs by twofold serial dilution method; summary of the method: as §1
Streptococcus pneumoniae [10] = assay: Antibacterial activity against Streptococcus pneumoniae 08-4 after 18 to 24 hrs by twofold serial dilution method; summary of the method: as §1
Enterococcus faecium [11] = assay: Antibacterial activity against Enterococcus faecium 08-2 after 18 to 24 hrs by twofold serial dilution method; summary of the method: as §1
Enterococcus faecium [12] = assay: Antibacterial activity against Enterococcus faecium 08-7 after 18 to 24 hrs by twofold serial dilution method; summary of the method: as §1
Enterococcus faecalis [13] = assay: Antibacterial activity against Enterococcus faecalis 08-10 after 18 to 24 hrs by twofold serial dilution method; summary of the method: as §1
Enterococcus faecalis [14] = assay: Antibacterial activity against Enterococcus faecalis 08-12 after 18 to 24 hrs by twofold serial dilution method; summary of the method: as §1
Escherichia coli [15] = assay: Antibacterial activity against Escherichia coli ATCC 25922 after 18 to 24 hrs by twofold serial dilution method; summary of the method: as §1
Escherichia coli [16] = assay: Antibacterial activity against Escherichia coli 08-21 after 18 to 24 hrs by twofold serial dilution method; summary of the method: as §1
Escherichia coli [17] = assay: Antibacterial activity against Escherichia coli 08-22 after 18 to 24 hrs by twofold serial dilution method; summary of the method: as §1
Klebsiella pneumoniae [18] = assay: Antibacterial activity against Klebsiella pneumoniae 09-21 after 18 to 24 hrs by twofold serial dilution method; summary of the method: as §1
Klebsiella pneumoniae [19] = assay: Antibacterial activity against Klebsiella pneumoniae 09-22 after 18 to 24 hrs by twofold serial dilution method; summary of the method: as §1
Klebsiella pneumoniae [20] = assay: Antibacterial activity against Klebsiella pneumoniae 09-23 after 18 to 24 hrs by twofold serial dilution method; summary of the method: as §1
Pseudomonas aeruginosa [21] = assay: Antibacterial activity against Pseudomonas aeruginosa ATCC 27853 after 18 to 24 hrs by twofold serial dilution method; summary of the method: as §1
Pseudomonas aeruginosa [22] = assay: Antibacterial activity against Pseudomonas aeruginosa 09-32 after 18 to 24 hrs by twofold serial dilution method; summary of the method: as §1
Pseudomonas aeruginosa [23] = assay: Antibacterial activity against Pseudomonas aeruginosa 09-33 after 18 to 24 hrs by twofold serial dilution method; summary of the method: as §1
Pseudomonas aeruginosa [24] = assay: Antibacterial activity against Pseudomonas aeruginosa 09-34 after 18 to 24 hrs by twofold serial dilution method; summary of the method: as §1
Pseudomonas aeruginosa [25] = assay: Antibacterial activity against Pseudomonas aeruginosa 09-35 after 18 to 24 hrs by twofold serial dilution method; summary of the method: as §1

Measured: MIC

CCO/N=C(/N)C1CN(c2c(F)cc3c(=O)c(C(=O)O)cn(CCF)c3c2F)C/C1=N\OC (stereo not given)
0.5 µg/mL: [7]
1 µg/mL: Streptococcus pneumoniae [10]
2 µg/mL: Klebsiella pneumoniae [19]
0.125 µg/mL: [5]
8 µg/mL: Streptococcus pneumoniae [9]
0.25 µg/mL: Staphylococcus aureus [1] | Staphylococcus aureus [2] | Staphylococcus aureus [3] | [4] | [6] | [8]
> 128 µg/mL: all other assays above

CCn1cc(C(=O)O)c(=O)c2cc(F)c(N3C/C(=N\OC)C(/C(N)=N\O)C3)c(F)c21 (stereo not given)
128 µg/mL: Escherichia coli [15]
1 µg/mL: [4] | [6] | Streptococcus pneumoniae [9] | Klebsiella pneumoniae [19] | Pseudomonas aeruginosa [21] | Pseudomonas aeruginosa [22] | Pseudomonas aeruginosa [23] | Pseudomonas aeruginosa [24]
0.25 µg/mL: Staphylococcus aureus [1] | Staphylococcus aureus [2] | Staphylococcus aureus [3] | [5] | [7] | [8]
> 128 µg/mL: all other assays above

CCO/N=C1\CN(c2c(F)cc3c(=O)c(C(=O)O)cn(CC)c3c2F)CC1/C(N)=N\O (stereo not given)
0.25 µg/mL: [5]
0.125 µg/mL: [7] | [8]
16 µg/mL: Streptococcus pneumoniae [9] | Escherichia coli [17]
1 µg/mL: Staphylococcus aureus [1] | Staphylococcus aureus [2] | Staphylococcus aureus [3] | [4] | [6]
> 128 µg/mL: all other assays above

CCn1cc(C(=O)O)c(=O)c2cc(F)c(N3C/C(=N\OC)C(/C(N)=N\OC)C3)c(F)c21 (stereo not given)
0.25 µg/mL: Staphylococcus aureus [1] | Staphylococcus aureus [2] | Staphylococcus aureus [3] | [5] | [6] | [7]
0.5 µg/mL: [8]
128 µg/mL: Escherichia coli [15] | Pseudomonas aeruginosa [21]
2 µg/mL: [4]
1 µg/mL: Streptococcus pneumoniae [9] | Streptococcus pneumoniae [10] | Klebsiella pneumoniae [19]
> 128 µg/mL: all other assays above

CCO/N=C(/N)C1CN(c2c(F)cc3c(=O)c(C(=O)O)cn(CC)c3c2F)C/C1=N\OC (stereo not given)
0.5 µg/mL: [4] | Streptococcus pneumoniae [10]
0.125 µg/mL: Staphylococcus aureus [1] | [5] | [6]
1 µg/mL: Klebsiella pneumoniae [19]
0.25 µg/mL: Staphylococcus aureus [2] | Staphylococcus aureus [3] | [7] | [8]
16 µg/mL: Streptococcus pneumoniae [9]
> 128 µg/mL: all other assays above

CO/N=C1\CN(c2c(F)cc3c(=O)c(C(=O)O)cn(C4CC4)c3c2F)CC1/C(N)=N\OC (stereo not given)
4 µg/mL: Streptococcus pneumoniae [10] | Pseudomonas aeruginosa [21]
16 µg/mL: Streptococcus pneumoniae [9]
8 µg/mL: Pseudomonas aeruginosa [22] | Pseudomonas aeruginosa [25]
64 µg/mL: Enterococcus faecium [12]
0.125 µg/mL: Staphylococcus aureus [1] | [4] | [7]
128 µg/mL: Escherichia coli [15]
0.25 µg/mL: Staphylococcus aureus [2] | Staphylococcus aureus [3] | [5] | [6] | [8] | Klebsiella pneumoniae [19]
> 128 µg/mL: all other assays above
